Test results published in ChEMBL document CHEMBL1156266, “Antisense oligonucleotides containing conformationally constrained 2',4'-(N-methoxy)aminomethylene and 2',4'-aminooxymethylene and 2'-O,4'-C-aminomethylene bridged nucleoside analogues show improved potency in animal models” (J Med Chem, 2010).
The source made the active and inactive calls. The rule behind the calls is not given here.

Columns and labels:
Mus musculus [1] = test: Toxicity in BALB/c mouse assessed as effect on liver weight at 0.5 to 14.8 mg/kg, ip administered twice a week for 3 weeks measured after 72 hrs of last dose; assay type: organism-based; design: dose 0.5-14.8 mg/kg, route intraperitoneal; settings: in vivo
Outline: (§1)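 Male Balb/c mice, ip ASO in PBS twice weekly for 3 weeks at four dose levels. Body weight recorded before each dose. Killed 3 days after last dose. Organ weights normalized to body weight, expressed relative to the saline-treated group.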

Mus musculus [2] = test: Toxicity in BALB/c mouse assessed as effect on kidney weight at 0.5 to 14.8 mg/kg, ip administered twice a week for 3 weeks measured after 72 hrs of last dose; assay type: organism-based; design: dose 0.5-14.8 mg/kg, route intraperitoneal; settings: in vivo; outline: as §1
Mus musculus [3] = test: Toxicity in BALB/c mouse assessed as effect on body weight at 0.5 to 14.8 mg/kg, ip administered twice a week for 3 weeks measured after 72 hrs of last dose; assay type: organism-based; design: dose 0.5-14.8 mg/kg, route intraperitoneal; settings: in vivo; outline: as §1
Mus musculus [4] = test: Toxicity in BALB/c mouse assessed as increase in spleen weight at 0.5 to 14.8 mg/kg, ip administered twice a week for 3 weeks measured after 72 hrs of last dose; assay type: organism-based; design: dose 0.5-14.8 mg/kg, route intraperitoneal; settings: in vivo; outline: as §1
Mus musculus [5] = test: Reduction in PTEN mRNA expression in ip dosed BALB/c mouse liver administered twice a week for 3 weeks measured after 72 hrs of last dose by RT-PCR analysis; assay type: functional
Outline: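 Male Balb/c mice, 6-week-old, ASO in PBS ip twice weekly for 3 weeks, four dose levels. Killed 72 h after last dose. Liver homogenized in guanidine isothiocyanate buffer, RNA column-purified. PTEN RNA by fluorescence qRT-PCR, normalized to cyclophilin A. Errors are SD.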

Nucleic Acid = test: Binding affinity to mouse PTEN mRNA assessed as melting temperature at 4 uM by thermal denaturation assay; assay type: nucleic-acid assay
Outline: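 Duplex with complementary length-matched RNA; UV absorbance versus temperature curves in 100 mM Na+, 10 mM phosphate, 0.1 mM EDTA, 4 μM each strand. Tm is the average of two experiments.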

[6] = Reduction in PTEN mRNA expression in mouse bEND.3 cells after 24 hrs by qRT-PCR analysis; assay type: functional, cell-based; settings: for IC50: BEND3, 24 h
Outline: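 bEnd.3 cells in DMEM/10% FBS, seeded at 1 × 10^4 cells/well the day before. Transfected 4 h at 37 °C with Lipofectin 3 μg/mL in OptiMEM, eight 1:2 dilutions (40 nM to 312.5 pM), then refed with complete medium for 24 h. PTEN RNA by qRT-PCR, normalized to cyclophilin A, as % untreated control. Triplicate plates. IC50 from sigmoidal fit, top 100%, bottom 0%.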

Mus musculus [7] = test: Hepatotoxicity in BALB/c mouse assessed as liver ALT level at 0.5 to 14.8 mg/kg, ip administered twice a week for 3 weeks measured after 72 hrs of last dose; assay type: toxicity, organism-based; design: dose 0.5-14.8 mg/kg, route intraperitoneal; settings: in vivo
Outline: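 Male 6-week-old Balb/c mice dosed ip in PBS twice weekly for 3 weeks: 0.7–23 mg/kg (four levels) or 0.5–14.6/14.8 mg/kg. Killed 72 h after final dose. Plasma from cardiac-puncture blood, ALT on clinical bioanalyzer. Errors are SD.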

Mus musculus [8] = test: Reduction in PTEN mRNA expression in BALB/c mouse liver at 37 mg/kg, ip administered once a week for 3 weeks measured after 72 hrs of last dose by RT-PCR analysis; assay type: functional, organism-based; design: dose 37 mg/kg

Row | Tm (Nucleic Acid) | IC50 [6] | SMILES | Activity (Mus musculus [1]) | Activity (Mus musculus [2]) | Activity (Mus musculus [3]) | Activity (Mus musculus [4]) | Activity (Mus musculus [5]) | ED50 (Mus musculus [5]) | Activity [6] | Activity (Mus musculus [7]) | Activity (Mus musculus [8])
1 | 57.7 °C | 3.1 nM | CON1C[C@@]2(COP(O)(=S)O[C@H]3[C@H]4ON(OC)C[C@@]3(COP(O)(=S)O[C@H]3[C@@H](O)[C@H](n5ccc(N)nc5=O)O[C@@H]3COP(O)(=S)O[C@H]3[C@@H](O)[C@H](n5cnc6c(=O)[nH]c(N)nc65)O[C@@H]3COP(O)(=S)O[C@H]3[C@@H](O)[C@H](n5cnc6c(=O)[nH]c(N)nc65)O[C@@H]3COP(O)(=S)O[C@H]3C[C@H](n5cc(C)c(=O)[nH]c5=O)O[C@@H]3COP(O)(=S)O[C@H]3[C@@H](O)[C@H](n5ccc(N)nc5=O)O[C@@H]3COP(O)(=S)O[C@H]3[C@@H](O)[C@H](n5cnc6c(N)ncnc65)O[C@@H]3COP(O)(=S)O[C@H]3[C@@H](O)[C@H](n5ccc(N)nc5=O)O[C@@H]3COP(O)(=S)O[C@H]3[C@@H](O)[C@H](n5cnc6c(=O)[nH]c(N)nc65)O[C@@H]3COP(O)(=S)O[C@H]3[C@@H](O)[C@H](n5cnc6c(N)ncnc65)O[C@@H]3COP(O)(=S)O[C@H]3C[C@H](n5cc(C)c(=O)[nH]c5=O)O[C@@H]3COP(O)(=S)O[C@H]3[C@H]5ON(OC)C[C@@]3(COP(O)(=S)O[C@H]3[C@H]6ON(OC)C[C@@]3(CO)O[C@H]6n3cc(C)c(N)nc3=O)O[C@H]5n3cc(C)c(=O)[nH]c3=O)O[C@H]4n3cc(C)c(N)nc3=O)O[C@@H](n3cc(C)c(=O)[nH]c3=O)[C@H](O1)[C@@H]2O (stereo partly specified) | Non-toxic | Non-toxic | Non-toxic | Toxic | Dose-dependent effect | 8 mg/kg | Dose-dependent effect | Non-toxic | –
2 | 58.6 °C | 2.5 nM | Cc1cn([C@@H]2O[C@]3(CO)CN(C)O[C@@H]2[C@@H]3OP(O)(=S)OC[C@]23CN(C)O[C@@H]([C@H](n4cc(C)c(=O)[nH]c4=O)O2)[C@@H]3OP(O)(=S)OC[C@H]2O[C@@H](n3cc(C)c(=O)[nH]c3=O)C[C@@H]2OP(O)(=S)OC[C@H]2O[C@@H](n3cnc4c(N)ncnc43)[C@H](O)[C@@H]2OP(O)(=S)OC[C@H]2O[C@@H](n3cnc4c(=O)[nH]c(N)nc43)[C@H](O)[C@@H]2OP(O)(=S)OC[C@H]2O[C@@H](n3ccc(N)nc3=O)[C@H](O)[C@@H]2OP(O)(=S)OC[C@H]2O[C@@H](n3cnc4c(N)ncnc43)[C@H](O)[C@@H]2OP(O)(=S)OC[C@H]2O[C@@H](n3ccc(N)nc3=O)[C@H](O)[C@@H]2OP(O)(=S)OC[C@H]2O[C@@H](n3cc(C)c(=O)[nH]c3=O)C[C@@H]2OP(O)(=S)OC[C@H]2O[C@@H](n3cnc4c(=O)[nH]c(N)nc43)[C@H](O)[C@@H]2OP(O)(=S)OC[C@H]2O[C@@H](n3cnc4c(=O)[nH]c(N)nc43)[C@H](O)[C@@H]2OP(O)(=S)OC[C@H]2O[C@@H](n3ccc(N)nc3=O)[C@H](O)[C@@H]2OP(O)(=S)OC[C@]23CN(C)O[C@@H]([C@H](n4cc(C)c(N)nc4=O)O2)[C@@H]3OP(O)(=S)OC[C@]23CN(C)O[C@@H]([C@H](n4cc(C)c(=O)[nH]c4=O)O2)[C@@H]3O)c(=O)nc1N (stereo partly specified) | Non-toxic | Non-toxic | Non-toxic | Toxic | Dose-dependent effect | 6 mg/kg | Dose-dependent effect | Non-toxic | Active
